Measurements reported in publication PMC6008205 (Journal of controlled release : official journal of the …, 2018).

What was measured:
[1] = Dynamic light scattering particle size and PDI of CSPNs; type: physicochemical; conditions: DLS in ultrapure water, peptide nanodrills 0.4 mM, triplicate
How it was run: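 Nanodrills formed spontaneously on vortexing peptide in ultrapure water or PBS pH 7.4. They were measured at 0.4 mM by dynamic light scattering in a quartz cuvette after 2 min equilibration. Measurements were done in triplicate and reported as arithmetic mean ± standard deviation.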

[2] = ANS spectrofluorimetric analysis of hydrophobic regions; type: physicochemical; conditions: ANS 0.2 µM, CSPNs 2–16 µM, excitation 356 nm; relative to 2F-RT
How it was run: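 Test peptides were dissolved in water at 2–16 µM, and the ANS probe was added at 0.2 µM. Spectra were read on a fluorescence microplate reader at ambient temperature, with excitation at 356 nm and emission scanned from 380–600 nm. All measurements were done in triplicate and reported as arithmetic mean ± standard deviation.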

[3] = Tapping mode AFM analysis of nanodrill size and mechanical stability; conditions: tapping mode AFM on mica under water, 400 µM peptide solution

With FFF--(RADA)2-Tat [3F-RT] the PDI [1] was 0.434, the “Mean ANS fluorescence intensity compared to 2F-RT” value [2] was “five-fold increase” and the “Aspect ratio by AFM” value [3] was 6.2±3.9. The “Nanodrill size (length) by AFM” value [3] was 105±67 nm.
